Results from ChEMBL document CHEMBL1122543, “A substituent constant analysis of the interaction of substituted naphthalene monoimides with DNA” (J Med Chem, 1984).

Columns and labels:
[1] = tested on: Nucleic Acid; experiment: Relative binding affinity for calf thymus DNA in MES 10 at 25 degrees C (Spectrophotometric data); type: nucleic-acid assay; conditions: Bos taurus
How it was run: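 Spectrophotometric titration of ~1 × 10^-3 M compound stock into calf thymus DNA in MES 10 buffer at 25 °C. Each point averages 100 absorbance readings. Absorbances converted to ν (mol bound per mol base pairs) and free ligand using free and bound extinction coefficients. K and site size n come from a nonlinear least-squares fit of the Scatchard plot to the site exclusion model, in base-pair molarity.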

[2] = tested on: Nucleic Acid; experiment: Thermal melting point of calf thymus DNA complexed with monoimide in MES 00 buffer (Spectrophotometric data); type: functional; conditions: Bos taurus

K [1]	SMILES	Tm [2]
0.0162	CN(C)CCCN1C(=O)c2cccc3c(N)ccc(c23)C1=O	70.6 °C
0.0083	CN(C)CCCN1C(=O)c2cccc3c([N+](=O)[O-])ccc(c23)C1=O	71.7 °C
0.0089	CN(C)CCCN1C(=O)c2cccc3cccc(c23)C1=O	71.9 °C
0.0234	CN(C)CCCN1C(=O)c2cccc3cc([N+](=O)[O-])cc(c23)C1=O	77.6 °C
0.0112	CN(C)CCCN1C(=O)c2cccc3cc(N)cc(c23)C1=O	70.6 °C
